# Read-outs that look alike come from different tables or passages of the source.
# How the values were obtained:
# EV-A71 2A^pro [1] = molecular target: T1, EV-A71 2A^pro (Enterovirus A71, UniProt B9VUU3); test: FRET-based enzymatic assay; assay type: biochemical
# T1 sequence (B9VUU3 863-1012): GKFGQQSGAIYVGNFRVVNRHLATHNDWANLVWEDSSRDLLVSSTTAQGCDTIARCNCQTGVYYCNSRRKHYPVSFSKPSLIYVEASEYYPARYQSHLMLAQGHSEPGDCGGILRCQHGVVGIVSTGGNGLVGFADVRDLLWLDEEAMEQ
# EV-A71 3C^pro [2] = molecular target: T2, EV-A71 3C^pro (Enterovirus A71, UniProt B9VUU3); test: FRET-based enzymatic assay; assay type: biochemical
# EV-D68 2A^pro [3] = molecular target: T3, EV-D68 2A^pro (Enterovirus D68, UniProt A0A097BW19); test: FRET-based enzymatic assay; assay type: biochemical
# T3 sequence (A0A097BW19 863-1009): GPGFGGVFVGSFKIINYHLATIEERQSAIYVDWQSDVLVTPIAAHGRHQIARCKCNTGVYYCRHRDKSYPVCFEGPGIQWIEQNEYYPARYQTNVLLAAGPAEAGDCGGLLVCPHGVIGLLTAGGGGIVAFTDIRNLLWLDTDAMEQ
# EV-D68 3C^pro [4] = molecular target: T4, EV-D68 3C^pro (Enterovirus D68, UniProt A0A097BW19); test: biochemical
# T4 sequence (A0A097BW19 1550-1732): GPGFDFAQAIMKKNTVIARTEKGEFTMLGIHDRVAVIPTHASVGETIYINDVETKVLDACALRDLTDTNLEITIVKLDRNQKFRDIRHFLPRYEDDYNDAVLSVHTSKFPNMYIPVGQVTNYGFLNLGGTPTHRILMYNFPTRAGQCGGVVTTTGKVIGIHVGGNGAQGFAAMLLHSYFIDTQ
# SARS-CoV-2 M^pro [5] = molecular target: T5, SARS-CoV-2 M^pro (Severe acute respiratory syndrome coronavirus 2, UniProt P0DTD1); test: Thermal shift binding assay; settings: for Tm change, SARS-CoV-2 M^pro: 4 mM DTT, 40 μM compound (shikonin 10 μM), 3 μM protease
# SARS-CoV-2 PL^pro = SARS-CoV-2 PL^pro (Severe acute respiratory syndrome coronavirus 2, UniProt P0DTD1); test: Thermal shift binding assay; settings: 4 mM DTT; 40 μM compound (shikonin 10 μM); 3 μM protease
# Outline: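 SARS-CoV-2 PLpro (ORF1ab 1564–1876, strain WIV04) was expressed from pET28b(+) in BL21(DE3) (0.5 mM IPTG, 18 °C, 24 h), Ni-NTA purified and eluted with 300 mM imidazole. Protein (3 μM) in 50 mM HEPES pH 7.5, 0.01% Triton X-100, with or without 4 mM DTT, sat with test compound or DMSO for 30 min at 30 °C. SYPRO orange (1×) was added and a 20–90 °C ramp at 0.05 °C/s applied. Tm was from a Boltzmann fit.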
# EV-A71 2A^pro [6] = molecular target: T1, EV-A71 2A^pro; test: Thermal shift binding assay; settings: 4 mM DTT; 40 μM compound (shikonin 10 μM); 3 μM protease
# Outline: (§1)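 Codon-optimised 2Apro was expressed in E. coli from pET28b(+), from EV-A71/7D3 or EV-D68 US/KY/14–18953. Protease (3 μM) in 50 mM Tris pH 7.0, 150 mM NaCl, 10% glycerol, with or without 4 mM DTT, was preincubated with test compound or DMSO at 30 °C for 30 min. SYPRO orange (1×) was then added and fluorescence followed over 20–90 °C at 0.05 °C/s. Tm was taken as the transition mid log (Boltzmann model).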
# EV-A71 3C^pro [7] = molecular target: T2, EV-A71 3C^pro; test: Thermal shift binding assay; settings: 4 mM DTT; 40 μM compound (shikonin 10 μM); 3 μM protease
# Outline: (§2)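 3Cpro (EV-A71/7D3 or EV-D68 US/KY/14–18953; codon-optimised, pET28b(+), BL21(DE3), 0.5 mM IPTG at 18 °C for 24 h, Ni-NTA purified) was used at 3 μM. Buffer was 50 mM Tris pH 7.0, 150 mM NaCl, 1 mM EDTA, 10% glycerol, with or without 4 mM DTT. Protease was preincubated with test compound or DMSO (30 °C, 30 min), then SYPRO orange (1×) added and a 20–90 °C ramp (0.05 °C/s) run. Tm came from a Boltzmann fit.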
# EV-D68 2A^pro [8] = molecular target: T3, EV-D68 2A^pro; test: Thermal shift binding assay; settings: 4 mM DTT; 40 μM compound (shikonin 10 μM); 3 μM protease
# Outline: as §1
# EV-D68 3C^pro [9] = molecular target: T4, EV-D68 3C^pro; test: Thermal shift binding assay; settings: for Tm change, EV-D68 3C^pro: 4 mM DTT, 40 μM compound (shikonin 10 μM), 3 μM protease
# Outline: as §2
# SARS-CoV-2 M^pro [10] = molecular target: T5, SARS-CoV-2 M^pro; assay type: binding
# SARS-CoV-2 = settings: at 10 μM; cited from earlier work
# in vitro = settings: human, CC50 (EV-A71 CPE assay conditions), RD cells, no virus, 37 °C, no MgCl2
# [11] = EV-A71 2A^pro IC50, with 4 mM DTT
# [12] = EV-A71 3C^pro IC50, with 4 mM DTT
# [13] = EV-D68 2A^pro IC50, with 4 mM DTT
# [14] = EV-D68 3C^pro IC50, with 4 mM DTT
SMILES,"IC50 (EV-A71 2A^pro [1]; EV-A71 2A^pro IC50, no DTT) [µM]",IC50 (EV-A71 2A^pro [1]; [11]) [µM],"IC50 (EV-A71 3C^pro [2]; EV-A71 3C^pro IC50, no DTT) [µM]",IC50 (EV-A71 3C^pro [2]; [12]) [µM],"IC50 (EV-D68 2A^pro [3]; EV-D68 2A^pro IC50, no DTT) [µM]",IC50 (EV-D68 2A^pro [3]; [13]) [µM],"IC50 (EV-D68 3C^pro [4]; EV-D68 3C^pro IC50, no DTT) [µM]",IC50 (EV-D68 3C^pro [4]; [14]) [µM],"Tm change, SARS-CoV-2 M^pro (SARS-CoV-2 M^pro [5])","Tm change, SARS-CoV-2 PL^pro (SARS-CoV-2 PL^pro)","Tm change, EV-A71 2A^pro (EV-A71 2A^pro [6])","Tm change, EV-A71 3C^pro (EV-A71 3C^pro [7])","Tm change, EV-D68 2A^pro (EV-D68 2A^pro [8])","Tm change, EV-D68 3C^pro (EV-D68 3C^pro [9])","Ligand binding to M^pro dimer (SARS-CoV-2 M^pro [10]; with 4 mM DTT, 10-40 μM drug)","Ligands bound per M^pro dimer (SARS-CoV-2 M^pro [10]; without DTT, 10-40 μM drug)","Reduction of viral replication, viral titer reduction assay (SARS-CoV-2)",CC50 (in vitro) [µM],other results
CCN(CC)C(=S)SSC(=S)N(CC)CC [disulfiram],11.8 ± 2.1,> 60,1 ± 0.6,> 60,3.5 ± 0.5,> 60,0.6 ± 0.1,> 60,no Tm change,no Tm change,no Tm change,no Tm change,no Tm change,no Tm change,completely disrupted,up to three,~30%,8.3,
O=c1sn(-c2cccc3ccccc23)c(=O)n1Cc1ccccc1 [tideglusib],3.4 ± 2.9,> 60,1.2 ± 0.1,> 60,1.3 ± 0.7,> 60,0.6 ± 0.3,> 60,no Tm change,no Tm change,no Tm change,no Tm change,no Tm change,no Tm change,did not bind,did not bind,no significant antiviral effect,16.6,
CCC[C@H](NC(=O)[C@@H]1[C@H]2CCC[C@H]2CN1C(=O)[C@@H](NC(=O)[C@@H](NC(=O)c1cnccn1)C1CCCCC1)C(C)(C)C)C(=O)C(=O)NC1CC1 [telaprevir],1.8 ± 0.9,1.3,,,0.1,,,,,,increased the Tm,,increased the Tm,,,,,,
CC(C)=CC[C@@H](O)C1=CC(=O)c2c(O)ccc(O)c2C1=O [shikonin],36 ± 20.5,> 60,0.5 ± 0.2,> 60,37 ± 14.2,> 60,1.2 ± 0.7,> 60,no Tm change,no Tm change,no Tm change,no Tm change,no Tm change,no Tm change,completely disrupted,up to four ligands per dimer,,0.8,
O=c1c2ccccc2[se]n1-c1ccccc1 [ebselen],5.9 ± 1.1,> 60,1.2 ± 0.7,> 60,3.6 ± 1,> 60,0.1,> 60,no Tm change,no Tm change,no Tm change,no Tm change,no Tm change,no Tm change,,,,17,Ligand binding to M^pro dimer (SARS-CoV-2 M^pro [10]): completely disrupted; Ligands bound per M^pro dimer (SARS-CoV-2 M^pro [10]): four
CCCCCCNC(=O)n1cc(F)c(=O)[nH]c1=O [carmofur],12.9 ± 4.5,> 60,0.4 ± 0.2,> 60,6.4 ± 1.3,> 60,0.3,> 60,no Tm change,no Tm change,no Tm change,no Tm change,no Tm change,no Tm change,moderate binding,up to three ligands per dimer,no significant antiviral effect,47.2,"Tm increase, SARS-CoV-2 M^pro (SARS-CoV-2 M^pro [5]; absence of DTT, 40 μM compound): 4.76 °C; Tm increase, EV-D68 3C^pro (EV-D68 3C^pro [9]; absence of DTT, 40 μM compound): 0.87 °C"
